ChEMBL document CHEMBL1148762, “Lysosome and HER3 (ErbB3) selective anticancer agent kahalalide F: semisynthetic modifications and antifungal lead-exploration studies” (J Med Chem, 2007)
The source made the active and inactive calls. The rule behind the calls is not given here.

Experiments:
Fusarium proliferatum [1] = assay: Antimicrobial activity against Fusarium proliferatum at 0.3 uM after 72 hrs by microtiter assay; type: functional
Method in brief: (§1)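 96-well microdilution broth assay with conidia (3 × 10^5 conidia/mL, harvested from 7-day PDA cultures and filtered) against F. oxysporum, F. proliferatum and F. solani at 0.3, 3 and 30 µM. Plates were held at 24 ± 1 °C under a 12 h photoperiod. Growth was read at 620 nm at 24, 48 and 72 h and reported as percent inhibition from mean absorbance with standard error.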

Fusarium proliferatum [2] = assay: Antimicrobial activity against Fusarium proliferatum at 3 uM after 48 hrs by microtiter assay; type: functional; method in brief: as §1
Fusarium proliferatum [3] = assay: Antimicrobial activity against Fusarium proliferatum at 3 uM after 72 hrs by microtiter assay; type: functional; method in brief: as §1
Fusarium proliferatum [4] = assay: Antimicrobial activity against Fusarium proliferatum at 0.3 uM after 48 hrs by microtiter assay; type: functional; method in brief: as §1
Fusarium oxysporum [5] = assay: Antimicrobial activity against Fusarium oxysporum at 0.3 uM after 48 hrs by microtiter assay; type: functional; method in brief: as §1
Fusarium oxysporum [6] = assay: Antimicrobial activity against Fusarium oxysporum at 0.3 uM after 72 hrs by microtiter assay; type: functional; method in brief: as §1
Fusarium solani [7] = assay: Antimicrobial activity against Fusarium solani at 0.3 uM after 48 hrs by microtiter assay; type: functional; method in brief: as §1
Fusarium solani [8] = assay: Antimicrobial activity against Fusarium solani at 0.3 uM after 72 hrs by microtiter assay; type: functional; method in brief: as §1
Fusarium oxysporum [9] = assay: Antimicrobial activity against Fusarium oxysporum at 3 uM after 48 hrs by microtiter assay; type: functional; method in brief: as §1
Fusarium oxysporum [10] = assay: Antimicrobial activity against Fusarium oxysporum at 3 uM after 72 hrs by microtiter assay; type: functional; method in brief: as §1
Fusarium solani [11] = assay: Antimicrobial activity against Fusarium solani at 3 uM after 48 hrs by microtiter assay; type: functional; method in brief: as §1
Fusarium solani [12] = assay: Antimicrobial activity against Fusarium solani at 3 uM after 72 hrs by microtiter assay; type: functional; method in brief: as §1
Fusarium oxysporum [13] = assay: Antimicrobial activity against Fusarium oxysporum at 30 uM after 48 hrs by microtiter assay; type: functional; method in brief: as §1
Fusarium oxysporum [14] = assay: Antimicrobial activity against Fusarium oxysporum at 30 uM after 72 hrs by microtiter assay; type: functional; method in brief: as §1
Fusarium solani [15] = assay: Antimicrobial activity against Fusarium solani at 30 uM after 48 hrs by microtiter assay; type: functional; method in brief: as §1
Fusarium solani [16] = assay: Antimicrobial activity against Fusarium solani at 30 uM after 72 hrs by microtiter assay; type: functional; method in brief: as §1
Fusarium proliferatum [17] = assay: Antimicrobial activity against Fusarium proliferatum at 30 uM after 48 hrs by microtiter assay; type: functional; method in brief: as §1
Fusarium proliferatum [18] = assay: Antimicrobial activity against Fusarium proliferatum at 30 uM after 72 hrs by microtiter assay; type: functional; method in brief: as §1
Fusarium proliferatum [19] = assay: Fungistatic activity against Fusarium proliferatum at 30 uM after 72 hrs by microtiter plate assay; type: functional, organism-based
Method in brief: (§2)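 Conidia come from 7-day potato dextrose agar cultures, filtered and set photometrically (625 nm) to 3 × 10^5 conidia/mL. They are exposed to compound at 30 µM in 96-well microdilution broth at 24 ± 1 °C under a 12 h photoperiod. After 72 h, 20 µL per well is subcultured on drug-free potato dextrose agar at 28 °C for 3 days. No regrowth is scored fungicidal; regrowth is scored fungistatic.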

Fusarium solani [20] = assay: Fungistatic activity against Fusarium solani at 30 uM after 72 hrs by microtiter plate assay; type: functional, organism-based; method in brief: as §2
Fusarium oxysporum [21] = assay: Fungistatic activity against Fusarium oxysporum at 30 uM after 72 hrs by microtiter plate assay; type: functional, organism-based; method in brief: as §2
Fusarium proliferatum [22] = assay: Fungicidal activity against Fusarium proliferatum at 30 uM after 72 hrs by microtiter plate assay; type: functional, organism-based
Method in brief: (§3)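 After 72 h of microtiter broth exposure at 30 µM, 20 µL from each well was plated onto compound-free potato dextrose agar and incubated 3 days at 28 °C. No regrowth was scored fungicidal; regrowth was scored fungistatic.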

Fusarium solani [23] = assay: Fungicidal activity against Fusarium solani at 30 uM after 72 hrs by microtiter assay; type: functional, organism-based; method in brief: as §3
Fusarium oxysporum [24] = assay: Fungicidal activity against Fusarium oxysporum at 30 uM after 72 hrs by microtiter plate assay; type: functional, organism-based; method in brief: as §3
Escherichia coli = assay: Antimicrobial activity against Escherichia coli; type: functional, organism-based
Staphylococcus aureus = assay: Antimicrobial activity against methicillin-resistant Staphylococcus aureus; type: functional, organism-based
Fusarium proliferatum [25] = assay: Antifungal activity against Fusarium proliferatum at 20 ug/mL after 3 days by fluorescence assay; type: functional, organism-based
Method in brief: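 Fusarium proliferatum conidia in potato dextrose broth in a tube with the coumarin (DEAC)-labelled probe at 20 µg/mL, held at 24 ± 1 °C. Hyphae and mycelia were viewed at 4, 8, 16, 24, 48 and 72 h by light and epifluorescence microscopy at 400× and 1000×. Conidia were first checked for autofluorescence.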

CO/C=C(/C(=O)OC)c1ccccc1Oc1cc(Oc2ccccc2C#N)ncn1 [AZOXYSTROBIN]
inhibition at 0.3 µM (Fusarium proliferatum [1]): 0%
inhibition at 3 µM (Fusarium proliferatum [2]): 21.7%
inhibition at 3 µM (Fusarium proliferatum [3]): 14.8%
inhibition at 0.3 µM (Fusarium proliferatum [4]): 0%
inhibition at 0.3 µM (Fusarium oxysporum [5]): 22.7%
inhibition at 0.3 µM (Fusarium oxysporum [6]): 15.3%
inhibition at 0.3 µM (Fusarium solani [7]): 16.6%
inhibition at 0.3 µM (Fusarium solani [8]): 11.7%
inhibition at 3 µM (Fusarium oxysporum [9]): 32.3%
inhibition at 3 µM (Fusarium oxysporum [10]): 7.1%
inhibition at 3 µM (Fusarium solani [11]): 25.3%
inhibition at 3 µM (Fusarium solani [12]): 15%
inhibition at 30 µM (Fusarium oxysporum [13]): 77.2%
inhibition at 30 µM (Fusarium oxysporum [14]): 32.9%
inhibition at 30 µM (Fusarium solani [15]): 62.7%
inhibition at 30 µM (Fusarium solani [16]): 51.7%
inhibition at 30 µM (Fusarium proliferatum [17]): 53%
inhibition at 30 µM (Fusarium proliferatum [18]): 40.7%
Activity (Fusarium proliferatum [19]): Active
Activity (Fusarium solani [20]): Active
Activity (Fusarium oxysporum [21]): Active

C/C=C1\NC(=O)[C@H](Cc2ccccc2)NC(=O)[C@@H](C(C)C)NC(=O)[C@@H]([C@@H](C)CC)NC(=O)[C@H](NC(=O)[C@H](NC(=O)[C@H](CCCNCc2ccncc2)NC(=O)[C@H]2CCCN2C(=O)[C@@H](NC(=O)[C@H](NC(=O)[C@H](NC(=O)[C@@H](NC(=O)CCCC(C)C)C(C)C)[C@H](C)O)C(C)C)C(C)C)[C@@H](C)CC)[C@@H](C)OC(=O)[C@H](C(C)C)NC1=O
Activity (Fusarium proliferatum [22]): Active
Activity (Fusarium solani [23]): Active
Activity (Fusarium oxysporum [21]): Active

C/C=C1\NC(=O)[C@H](Cc2ccccc2)NC(=O)[C@@H](C(C)C)NC(=O)[C@@H]([C@@H](C)CC)NC(=O)[C@H](NC(=O)[C@H](NC(=O)[C@H](CCCNCc2cccs2)NC(=O)[C@H]2CCCN2C(=O)[C@@H](NC(=O)[C@H](NC(=O)[C@H](NC(=O)[C@@H](NC(=O)CCCC(C)C)C(C)C)[C@H](C)O)C(C)C)C(C)C)[C@@H](C)CC)[C@@H](C)OC(=O)[C@H](C(C)C)NC1=O
Activity (Fusarium proliferatum [19]): Active
Activity (Fusarium solani [23]): Active
Activity (Fusarium oxysporum [24]): Active

C/C=C(\NC(=O)[C@H](Cc1ccccc1)NC(=O)[C@H](NC(=O)[C@H](NC(=O)[C@H](NC(=O)[C@H](NC(=O)[C@H](CCCN)NC(=O)[C@H]1CCCN1C(=O)[C@@H](NC(=O)[C@H](NC(=O)[C@H](NC(=O)[C@@H](NC(=O)CCCC(C)C)C(C)C)[C@H](C)O)C(C)C)C(C)C)[C@@H](C)CC)[C@@H](C)O)[C@@H](C)CC)C(C)C)C(=O)N[C@H](C(=O)O)C(C)C
Activity (Escherichia coli): inactive
Activity (Staphylococcus aureus): inactive

C/C=C1\NC(=O)[C@H](Cc2ccccc2)NC(=O)[C@@H](C(C)C)NC(=O)[C@@H]([C@@H](C)CC)NC(=O)[C@H](NC(=O)[C@H](NC(=O)[C@H](CCCNC(=O)c2cc3ccc(N(CC)CC)cc3oc2=O)NC(=O)[C@H]2CCCN2C(=O)[C@@H](NC(=O)[C@H](NC(=O)[C@H](NC(=O)[C@@H](NC(=O)CCCC(C)C)C(C)C)[C@H](C)O)C(C)C)C(C)C)[C@@H](C)CC)[C@@H](C)OC(=O)[C@H](C(C)C)NC1=O
Activity (Fusarium proliferatum [22]): inactive
Activity (Fusarium solani [23]): inactive
Activity (Fusarium proliferatum [25]): inactive
Activity (Fusarium oxysporum [24]): inactive
